Test results reported in ChEMBL document CHEMBL5303300, “EUbOPEN Chemogenomics Library - Multiplex” (2023).
Several values for one entry are separate records, joined by “and”; a condition that tells them apart may be missing. Identical values can stand only once.

System: Fibroblast
Assay: Multiplex assay against human fibroblast
Assay type: toxicity, cell-based
Conditions: number of replicates 2
Method in brief: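 Four dyes were applied at seeding to live cells: Hoechst33342, BioTracker Green Microtubule Cytoskeleton Dye, MitoTracker Red and Annexin V Alexa Fluor 680. Imaging after compound addition used a CQ1 microscope at 37°C and 5% CO2. CellPathfinder machine-learning gating then sorted cells into Hoechst high-intensity objects or normal cells, normal cells into healthy, pyknosed or fragmented nuclei, and pyknosed cells into mitotic or apoptotic, with tubulin, mitochondrial-mass and membrane-permeability phenotypes given as per cents of healthy-nucleus cells.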

[1] = 12 h, 1 µM, compound concentration 1 uM
[2] = 12 h, 10 µM, compound concentration 10 uM
[3] = 24 h, 1 µM, compound concentration 1 uM
[4] = 24 h, 10 µM, compound concentration 10 uM
[5] = 48 h, 1 µM, compound concentration 1 uM
[6] = 48 h, 10 µM, compound concentration 10 uM

SMILES: Cc1cn(CCN2CCN(c3ccccc3-c3cc(C#N)cc(C(=O)NCCCN4CCCC4)c3)CC2)c2ccccc12
- Population Apoptotic (%) [1]: 16% and 47%
- Population Fragmented Nuclei (%) [1]: 13% and 14%
- Population Healthy Nuclei (%) [1]: 70% and 63%
- Population Hoechst High Intensity Objects (%) [1]: 0%
- Population Membrane Permeable-Phenotype (%) [1]: 10% and 8%
- Population Mitochondria Different-Phenotype (%) [1]: 1% and 5%
- Population Mitotic Cells (%) [1]: 83% and 52%
- Population Normal (%) [1]: 100%
- Population Pyknosed Nuclei (%) [1]: 16% and 21%
- Population Tubulin-Different-Phenotype (%) [1]: 41% and 35%
- Total Cell Count [1]: 222 and 214
- Population Apoptotic (%) [2]: 40% and 37%
- Population Fragmented Nuclei (%) [2]: 28% and 31%
- Population Healthy Nuclei (%) [2]: 51% and 56%
- Population Hoechst High Intensity Objects (%) [2]: 0%
- Population Membrane Permeable-Phenotype (%) [2]: 7% and 5%
- Population Mitochondria Different-Phenotype (%) [2]: 20% and 17%
- Population Mitotic Cells (%) [2]: 59% and 62%
- Population Normal (%) [2]: 100%
- Population Pyknosed Nuclei (%) [2]: 19% and 12%
- Population Tubulin-Different-Phenotype (%) [2]: 82% and 83%
- Total Cell Count [2]: 248 and 358
- Population Apoptotic (%) [3]: 33% and 60%
- Population Fragmented Nuclei (%) [3]: 14% and 20%
- Population Healthy Nuclei (%) [3]: 73% and 65%
- Population Hoechst High Intensity Objects (%) [3]: 0%
- Population Membrane Permeable-Phenotype (%) [3]: 5% and 3%
- Population Mitochondria Different-Phenotype (%) [3]: 3% and 10%
- Population Mitotic Cells (%) [3]: 66% and 39%
- Population Normal (%) [3]: 100%
- Population Pyknosed Nuclei (%) [3]: 11% and 13%
- Population Tubulin-Different-Phenotype (%) [3]: 37% and 33%
- Total Cell Count [3]: 209 and 243
- Population Apoptotic (%) [4]: 81% and 82%
- Population Fragmented Nuclei (%) [4]: 17% and 27%
- Population Healthy Nuclei (%) [4]: 57% and 55%
- Population Hoechst High Intensity Objects (%) [4]: 0%
- Population Membrane Permeable-Phenotype (%) [4]: 2%
- Population Mitochondria Different-Phenotype (%) [4]: 51% and 58%
- Population Mitotic Cells (%) [4]: 18% and 17%
- Population Normal (%) [4]: 99%
- Population Pyknosed Nuclei (%) [4]: 25% and 17%
- Population Tubulin-Different-Phenotype (%) [4]: 93% and 88%
- Total Cell Count [4]: 197 and 332
- Population Apoptotic (%) [5]: 44% and 76%
- Population Fragmented Nuclei (%) [5]: 19% and 24%
- Population Healthy Nuclei (%) [5]: 77% and 70%
- Population Hoechst High Intensity Objects (%) [5]: 0%
- Population Membrane Permeable-Phenotype (%) [5]: 2% and 3%
- Population Mitochondria Different-Phenotype (%) [5]: 0% and 3%
- Population Mitotic Cells (%) [5]: 55% and 23%
- Population Normal (%) [5]: 100% and 99%
- Population Pyknosed Nuclei (%) [5]: 3% and 5%
- Population Tubulin-Different-Phenotype (%) [5]: 23% and 17%
- Total Cell Count [5]: 241 and 237
- Population Apoptotic (%) [6]: 95%
- Population Fragmented Nuclei (%) [6]: 9% and 17%
- Population Healthy Nuclei (%) [6]: 46% and 62%
- Population Hoechst High Intensity Objects (%) [6]: 1% and 0%
- Population Membrane Permeable-Phenotype (%) [6]: 6% and 1%
- Population Mitochondria Different-Phenotype (%) [6]: 75% and 67%
- Population Mitotic Cells (%) [6]: 4%
- Population Normal (%) [6]: 98% and 99%
- Population Pyknosed Nuclei (%) [6]: 43% and 19%
- Population Tubulin-Different-Phenotype (%) [6]: 93% and 91%
- Total Cell Count [6]: 144 and 240

SMILES: COc1ccccc1-c1cc(Nc2cccc(CS(N)(=O)=O)c2)ncn1
- Population Apoptotic (%) [1]: 36% and 33%
- Population Fragmented Nuclei (%) [1]: 4% and 7%
- Population Healthy Nuclei (%) [1]: 78% and 68%
- Population Hoechst High Intensity Objects (%) [1]: 0%
- Population Membrane Permeable-Phenotype (%) [1]: 8% and 2%
- Population Mitochondria Different-Phenotype (%) [1]: 1% and 0%
- Population Mitotic Cells (%) [1]: 63% and 66%
- Population Normal (%) [1]: 100% and 99%
- Population Pyknosed Nuclei (%) [1]: 16% and 24%
- Population Tubulin-Different-Phenotype (%) [1]: 13% and 7%
- Total Cell Count [1]: 202 and 230
- Population Apoptotic (%) [2]: 46% and 42%
- Population Fragmented Nuclei (%) [2]: 4% and 7%
- Population Healthy Nuclei (%) [2]: 77% and 71%
- Population Hoechst High Intensity Objects (%) [2]: 0%
- Population Membrane Permeable-Phenotype (%) [2]: 7% and 5%
- Population Mitochondria Different-Phenotype (%) [2]: 0% and 1%
- Population Mitotic Cells (%) [2]: 53% and 57%
- Population Normal (%) [2]: 100% and 99%
- Population Pyknosed Nuclei (%) [2]: 17% and 21%
- Population Tubulin-Different-Phenotype (%) [2]: 17% and 19%
- Total Cell Count [2]: 181 and 214
- Population Apoptotic (%) [3]: 41% and 49%
- Population Fragmented Nuclei (%) [3]: 6% and 10%
- Population Healthy Nuclei (%) [3]: 75% and 64%
- Population Hoechst High Intensity Objects (%) [3]: 0%
- Population Membrane Permeable-Phenotype (%) [3]: 5% and 7%
- Population Mitochondria Different-Phenotype (%) [3]: 2% and 0%
- Population Mitotic Cells (%) [3]: 58% and 50%
- Population Normal (%) [3]: 100% and 99%
- Population Pyknosed Nuclei (%) [3]: 18% and 25%
- Population Tubulin-Different-Phenotype (%) [3]: 15% and 12%
- Total Cell Count [3]: 194 and 245
- Population Apoptotic (%) [4]: 61% and 55%
- Population Fragmented Nuclei (%) [4]: 10% and 9%
- Population Healthy Nuclei (%) [4]: 76% and 68%
- Population Hoechst High Intensity Objects (%) [4]: 0%
- Population Membrane Permeable-Phenotype (%) [4]: 1%
- Population Mitochondria Different-Phenotype (%) [4]: 3% and 4%
- Population Mitotic Cells (%) [4]: 38% and 44%
- Population Normal (%) [4]: 100%
- Population Pyknosed Nuclei (%) [4]: 12% and 21%
- Population Tubulin-Different-Phenotype (%) [4]: 18% and 15%
- Total Cell Count [4]: 202 and 214
- Population Apoptotic (%) [5]: 66% and 56%
- Population Fragmented Nuclei (%) [5]: 5% and 14%
- Population Healthy Nuclei (%) [5]: 78% and 67%
- Population Hoechst High Intensity Objects (%) [5]: 0%
- Population Membrane Permeable-Phenotype (%) [5]: 4% and 6%
- Population Mitochondria Different-Phenotype (%) [5]: 0%
- Population Mitotic Cells (%) [5]: 33% and 43%
- Population Normal (%) [5]: 99%
- Population Pyknosed Nuclei (%) [5]: 15% and 18%
- Population Tubulin-Different-Phenotype (%) [5]: 8% and 5%
- Total Cell Count [5]: 192 and 250
- Population Apoptotic (%) [6]: 78% and 80%
- Population Fragmented Nuclei (%) [6]: 9%
- Population Healthy Nuclei (%) [6]: 83% and 74%
- Population Hoechst High Intensity Objects (%) [6]: 0%
- Population Membrane Permeable-Phenotype (%) [6]: 3% and 9%
- Population Mitochondria Different-Phenotype (%) [6]: 1%
- Population Mitotic Cells (%) [6]: 21% and 20%
- Population Normal (%) [6]: 100%
- Population Pyknosed Nuclei (%) [6]: 6% and 16%
- Population Tubulin-Different-Phenotype (%) [6]: 16% and 26%
- Total Cell Count [6]: 203 and 209

SMILES: CNc1ncc2cc(-c3ccc(-c4cccc(C)n4)cc3Cl)c(=O)n(C[C@H]3OC[C@H](N)CO3)c2n1
- Population Apoptotic (%) [1]: 43% and 42%
- Population Fragmented Nuclei (%) [1]: 9% and 17%
- Population Healthy Nuclei (%) [1]: 51% and 52%
- Population Hoechst High Intensity Objects (%) [1]: 0%
- Population Membrane Permeable-Phenotype (%) [1]: 10%
- Population Mitochondria Different-Phenotype (%) [1]: 0%
- Population Mitotic Cells (%) [1]: 56% and 57%
- Population Normal (%) [1]: 100%
- Population Pyknosed Nuclei (%) [1]: 39% and 30%
- Population Tubulin-Different-Phenotype (%) [1]: 21% and 18%
- Total Cell Count [1]: 176 and 246
- Population Apoptotic (%) [2]: 44% and 35%
- Population Fragmented Nuclei (%) [2]: 22% and 26%
- Population Healthy Nuclei (%) [2]: 26% and 28%
- Population Hoechst High Intensity Objects (%) [2]: 1% and 7%
- Population Membrane Permeable-Phenotype (%) [2]: 23% and 16%
- Population Mitochondria Different-Phenotype (%) [2]: 0%
- Population Mitotic Cells (%) [2]: 55% and 64%
- Population Normal (%) [2]: 98% and 92%
- Population Pyknosed Nuclei (%) [2]: 50% and 45%
- Population Tubulin-Different-Phenotype (%) [2]: 55% and 51%
- Total Cell Count [2]: 227 and 323
- Population Apoptotic (%) [3]: 41% and 67%
- Population Fragmented Nuclei (%) [3]: 14% and 21%
- Population Healthy Nuclei (%) [3]: 56%
- Population Hoechst High Intensity Objects (%) [3]: 0%
- Population Membrane Permeable-Phenotype (%) [3]: 25% and 13%
- Population Mitochondria Different-Phenotype (%) [3]: 0%
- Population Mitotic Cells (%) [3]: 58% and 32%
- Population Normal (%) [3]: 100% and 99%
- Population Pyknosed Nuclei (%) [3]: 28% and 21%
- Population Tubulin-Different-Phenotype (%) [3]: 29% and 15%
- Total Cell Count [3]: 179 and 248
- Population Apoptotic (%) [4]: 45% and 65%
- Population Fragmented Nuclei (%) [4]: 27% and 23%
- Population Healthy Nuclei (%) [4]: 34% and 36%
- Population Hoechst High Intensity Objects (%) [4]: 7% and 4%
- Population Membrane Permeable-Phenotype (%) [4]: 31% and 34%
- Population Mitochondria Different-Phenotype (%) [4]: 5% and 4%
- Population Mitotic Cells (%) [4]: 54% and 34%
- Population Normal (%) [4]: 92% and 95%
- Population Pyknosed Nuclei (%) [4]: 38% and 39%
- Population Tubulin-Different-Phenotype (%) [4]: 37% and 59%
- Total Cell Count [4]: 304 and 248
- Population Apoptotic (%) [5]: 61% and 86%
- Population Fragmented Nuclei (%) [5]: 22% and 24%
- Population Healthy Nuclei (%) [5]: 64% and 66%
- Population Hoechst High Intensity Objects (%) [5]: 0%
- Population Membrane Permeable-Phenotype (%) [5]: 36% and 19%
- Population Mitochondria Different-Phenotype (%) [5]: 0%
- Population Mitotic Cells (%) [5]: 38% and 13%
- Population Normal (%) [5]: 100%
- Population Pyknosed Nuclei (%) [5]: 12% and 9%
- Population Tubulin-Different-Phenotype (%) [5]: 39% and 19%
- Total Cell Count [5]: 171 and 237
- Population Apoptotic (%) [6]: 42% and 24%
- Population Fragmented Nuclei (%) [6]: 19% and 28%
- Population Healthy Nuclei (%) [6]: 57% and 51%
- Population Hoechst High Intensity Objects (%) [6]: 9% and 11%
- Population Membrane Permeable-Phenotype (%) [6]: 40% and 39%
- Population Mitochondria Different-Phenotype (%) [6]: 2% and 1%
- Population Mitotic Cells (%) [6]: 57% and 75%
- Population Normal (%) [6]: 90% and 88%
- Population Pyknosed Nuclei (%) [6]: 23% and 20%
- Population Tubulin-Different-Phenotype (%) [6]: 33% and 29%
- Total Cell Count [6]: 268 and 338
